# Published values gathered from unrelated publications.
# Each line is one published result; the experiments were not run side by side.
# Target: Serine/threonine-protein kinase 3 (STK3, Homo sapiens, UniProt Q13188)
# Sequence (Q13188 1-491, as in one of the studies): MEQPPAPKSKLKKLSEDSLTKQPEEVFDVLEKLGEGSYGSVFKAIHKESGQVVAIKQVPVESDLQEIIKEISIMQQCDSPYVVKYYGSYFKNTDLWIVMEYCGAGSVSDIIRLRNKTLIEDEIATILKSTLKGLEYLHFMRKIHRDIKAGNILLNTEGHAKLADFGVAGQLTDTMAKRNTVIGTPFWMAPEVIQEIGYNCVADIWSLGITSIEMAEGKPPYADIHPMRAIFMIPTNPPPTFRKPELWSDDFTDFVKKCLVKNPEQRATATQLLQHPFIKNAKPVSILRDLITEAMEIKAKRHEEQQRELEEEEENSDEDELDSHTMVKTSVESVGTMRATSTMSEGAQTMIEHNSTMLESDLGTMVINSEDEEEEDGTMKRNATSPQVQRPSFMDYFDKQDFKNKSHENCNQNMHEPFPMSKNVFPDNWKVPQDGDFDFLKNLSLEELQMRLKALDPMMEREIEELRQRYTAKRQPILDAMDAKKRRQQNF
Structure (SMILES),read-out,mode,technique,concentration,endpoint,result
CO[C@@H]1[C@H](N(C)C(=O)c2ccccc2)C[C@H]2O[C@]1(C)n1c3ccccc3c3c4c(c5c6ccccc6n2c5c31)C(=O)NC4,enzyme activity,inhibitor,,1 µM,inhibition,100%
COc1ccc2oc(-c3ccc4nc(N)oc4c3)c/c(=N\c3ccccc3NC(=O)CCN)c2c1,binding,,,1 µM,remaining binding,79%
Cc1ccc(NC(=O)c2ccnc(C(F)(F)F)c2)cc1-c1cc(OCCO)nc(N2CCOCC2)c1,binding,,,1 µM,remaining binding,79%
CCCCC(=O)Nc1ccc(-c2ccc3ncn(CCC)c(=O)c3c2)cn1,binding,,competition with immobilised ligand,0.5 µM,remaining binding,73%
CC#CC(=O)N1CCC[C@H]1c1nc(-c2ccc(C(=O)Nc3ccccn3)cc2)c2c(N)nccn12,enzyme activity,inhibitor,,1 µM,inhibition,19%
CN1CCN(C(=O)c2ccc(NC(=O)Nc3ccc(N(C)c4ccnc(Nc5ccc(CS(C)(=O)=O)cc5)n4)cc3)cc2)CC1,binding,,,1 µM,remaining binding,16%
Cc1cc(O)c(-c2ccc([C@@H](C)CN(C)C)cc2)c2c1[nH]c(=O)c1sccc12,enzyme activity,inhibitor,,0.1 µM,inhibition,9.39%
CC(C)S(=O)(=O)c1ccc2nccc(Nc3ccc4sc(C5CCCC5)nc4c3)c2c1,enzyme activity,inhibitor,,1 µM,activity vs control,103%
C#Cc1cc(-c2cc(Nc3nc(N[C@@H](C)c4ccc(F)cn4)ncc3Cl)n[nH]2)ccc1C=O,enzyme activity,inhibitor,,0.2 µM,inhibition,29.9%
